# Sampled rows, rich in hits. Any-hit rate of the full collection: about 2%.
# FLuc inhib CS: firefly luciferase enzyme inhibitors, primary screen, artefact control for luciferase-based inhibitor screens, biochemical, luminescence, ATPLite | Luciferin 4-monooxygenase (Photinus pyralis), P08659 | 200,000 tested, 1.5% active | inhibition, % at 10 µM | 10 min;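 active = inhibition above about 50% when tested at 10 µM, limit read from the data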
# Target sequence (P08659 whole entry, looked up): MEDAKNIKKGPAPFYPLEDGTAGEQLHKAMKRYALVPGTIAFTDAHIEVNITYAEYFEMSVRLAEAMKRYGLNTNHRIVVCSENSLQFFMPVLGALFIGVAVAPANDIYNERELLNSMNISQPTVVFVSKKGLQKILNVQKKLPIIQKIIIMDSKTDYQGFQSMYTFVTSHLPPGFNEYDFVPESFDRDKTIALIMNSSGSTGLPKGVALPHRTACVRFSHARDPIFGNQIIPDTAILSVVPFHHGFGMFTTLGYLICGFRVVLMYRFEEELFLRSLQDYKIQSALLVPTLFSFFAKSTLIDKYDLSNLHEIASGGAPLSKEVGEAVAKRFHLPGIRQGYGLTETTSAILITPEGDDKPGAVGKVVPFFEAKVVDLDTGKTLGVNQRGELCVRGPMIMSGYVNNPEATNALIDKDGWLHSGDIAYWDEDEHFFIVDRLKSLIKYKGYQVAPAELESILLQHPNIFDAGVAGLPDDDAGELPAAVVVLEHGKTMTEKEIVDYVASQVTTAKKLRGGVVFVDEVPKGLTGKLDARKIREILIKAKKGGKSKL
# TRAIL sens C8: viability loss with TRAIL in NB7+C8 cells, primary screen, TRAIL sensitizer project, cell-based, ATPlite luminescence; inhibition (viability loss, TRAIL sensitization), % at 10 µM; 360,000 tested, 1% active;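 active = compounds causing at least 50% loss of cell viability in the single-dose screen, relative to plate controls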
# FLuc stim CS: FLuc activators, initial screening, artefact control for FLuc-dependent activation tests, biochemical, ATPlite luminescence; Luciferin 4-monooxygenase (Photinus pyralis), P08659; ATPlite luciferase biochemical, 10 min; 0 = ATP-free wells, 1 = DMSO control; activation factor at 10 µM; 200,000 tested, under 10 active;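 active = luciferase activation factor, scaled between plate controls, of at least 2 with compound at 10 µM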
#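 assay system = Luciferase/luciferin detection reagent, cell-free biochemical luciferase assay | also added = ATP substrate | times = 10 min post-reagent at room temperature | measured by = luminescence from luciferase reaction | measure = luciferase activation, seen as luminescence increase over controls | benchmarks = low control with PBS replacing ATP, high control enzyme plus ATP without compound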
# PPC-1+TRAIL kill: compounds killing PPC-1 cancer cells with TRAIL present, primary screen, TRAIL potentiator project, ATPLite luminescence, uHTS | PPC-1 cells + TRAIL, ATPLite viability luminescence | cell killing (% activity), % at 4 µM or 5 µM | 220,000 tested, 0.41% active;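 active = cell killing above 50% in the first pass at 4 µM, then a duplicate retest at 5 µM averaging 50% or more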;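 also: plate controls were cells with TRAIL plus DMSO for no effect and medium-only wells lacking cells for full effect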
# HSP90 inh: HSP90 inhibitors, primary screen, cell lysate, luminescence; Rabbit reticulocyte lysate, luciferase refolding luminescence, 3 h; 290,000 tested, 0.91% active; Heat shock protein HSP 90 (rabbit reticulocyte lysate; luciferase refolding); inhibition, % at 5.6 µM;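 active = inhibition above the screen-wide mean plus 3 SD, computed separately per campaign, cut at about 16% in these data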;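 also: 0% = DMSO wells and 100% = 60 µM geldanamycin wells; inhibitors lower the luminescence because luciferase stays unfolded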
# HSP90 inh confirm: HSP90 inhibitors, confirmation, cell lysate, luminescence. 2,300 tested, 64% active. shares compounds with HSP90 inh. inhibition, % at 5.9 µM. rabbit reticulocyte lysate, luciferase refolding luminescence, 3 h; in the data active = inhibition above about 18%;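 also: 0% = vehicle wells and 100% = reference inhibitor wells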
# luciferase ctr: firefly luciferase inhibitors, HSP90 counter-screen, confirmation, artefact control for HSP90 inhibitor project, biochemical, luminescence, triplicate | shares compounds with HSP90 inh | purified native firefly luciferase | inhibition, % at 5.9 µM | 2,300 tested, 48% active | AID 1847, 2009;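 active = inhibition above the mean inhibition of all tested sample wells plus 3 SD, cut at about 10% in these data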;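 also: 0% = DMSO with luciferase and 100% = wells lacking luciferase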
# * = called active by the depositor; x = not tested or not shown.
SMILES,FLuc inhib CS,TRAIL sens C8,FLuc stim CS,PPC-1+TRAIL kill,HSP90 inh,HSP90 inh confirm,luciferase ctr
CCCCCN(C(=O)CCC(=O)OCC(=O)NCCc1ccccc1)c1c(N)n(CCCC)c(=O)[nH]c1=O,x,-8,x,x,x,x,x
Clc1ccc2nc(-c3ccccc3)cn2c1,x,63*,x,x,36*,55*,42*
N/C(=N\OC(=O)CSc1ccccc1)c1ccc([N+](=O)[O-])cc1,-3,-4,1,-5,-2,x,x
CC1CCCCC12NC(=O)N(CC(=O)NCc1ccc3c(c1)OCO3)C2=O (stereo unspecified),-5,-19,1,15,26*,-6,-10
Cc1ccc(C(=O)CSc2nnnn2C(C)C)c(C)c1,54*,21,0.5,19,56*,79*,72*
COc1ccc(NC(=O)/C(C#N)=C\c2ccc(-c3cccc(C(=O)O)c3C)o2)cc1,x,6,x,x,32*,28*,6
Cc1nc(NC(=O)c2ccccc2)sc1-c1csc(NCCc2ccccc2)n1,-4,3,1,-6,42*,19*,-7
CSc1ncccc1C(=O)NC1CC(C)(C)Cc2c1cnn2-c1ccccc1C (stereo unspecified),x,2,x,x,2,x,x
O=C(Nc1cccc(O)c1)c1cc(-c2cccs2)on1,x,17,x,x,31*,64*,57*
Cc1cccc(C)c1OCC(=O)Nc1cccc(C(=O)O)c1,1,2,1,20,23*,36*,30*
O=c1oc2ccc(Cl)cc2nc1/C=C(\O)c1ccco1,x,14,x,12,82*,79*,-5
CN(C)c1ccc(C(O)Cc2nc3ccccc3n2C)cc1 (stereo unspecified),x,17,x,x,46*,5,1
Cc1noc(C)c1S(=O)(=O)N(CC(=O)NC1CCC(C)CC1)c1ccc(C(C)C)cc1 (stereo unspecified),x,17,x,x,5,x,x
CCn1cc(C(=O)O)c(=O)c2cc(F)c(N/N=C/c3ccccc3[N+](=O)[O-])cc21,-3,28,1,10,3,x,x
Cc1cccc(NC(=O)CN(C)C(C)C(=O)Nc2ccc(S(=O)(=O)N3CCCC3)cc2)c1C (stereo unspecified),x,4,x,x,x,x,x
COC(=O)c1ccc(COc2ccc3c(c2)CCC3)o1,x,-17,x,-21,23*,40*,-16
CN(C)C(=O)CSc1nnc2sc3ccccc3n12,-8,9,1.1,8,-3,x,x
COc1cc(OC)cc(C(=O)Nc2cc(C)on2)c1,x,-3,x,x,-2,x,x
O=C(CSC(=S)N1CCCCC1)c1ccccc1,76*,54*,0.2,34,54*,73*,64*
Cc1ccc(S(=O)(=O)N2CCOCC2)cc1C(=O)OCC(=O)c1c(N)n(C)c(=O)n(C)c1=O,x,-2,x,x,x,x,x
Cc1cccc([C@@H]2[C@@H]3C(=O)N(Cc4ccccc4)C(=O)[C@@H]3[C@]3(Cc4ccc(Cl)cc4)C(=O)N(c4ccc(Br)cc4)C(=O)N23)c1,x,10,x,x,27*,12,-7
COCCNC(=S)N1CCC(C(=O)c2ccc3c(c2)OCCO3)CC1,-6,-1,1.1,22,2,x,x
Cc1ccc(NC(=O)c2cc3ccccc3oc2=N)cc1,x,49,x,x,55*,20*,31*
O=C(Cn1c2ccccc2c(=O)c2ccccc21)Nc1cccc(F)c1,-2,-14,1,8,-4,x,x
c1cc(-c2noc(-c3ccc4c(c3)OCO4)n2)ccn1,x,x,x,x,3,x,x
SMILES,FLuc inhib CS,TRAIL sens C8,FLuc stim CS,PPC-1+TRAIL kill,HSP90 inh,HSP90 inh confirm,luciferase ctr
Cc1cc[n+](-c2[nH]c(=O)sc2/C=N/N=C(\[O-])c2ccccc2)cc1C,-1,3,1,8,18*,-6,-14
CCOC(=O)c1c(C)oc2c1c(C=NCC1CCCO1)c(O)c1ccccc12 (stereo unspecified),2,-3,1,1,19*,2,-11
O=C(NNC(=O)C1CCCN(S(=O)(=O)c2ccc3ccccc3c2)C1)C1CC1 (stereo unspecified),-6,-6,1.1,12,-2,x,x
CCN(C(=O)COC(=O)C1CCN(S(=O)(=O)c2cccs2)CC1)c1ccccc1,3,5,1,6,0,x,x
Cc1ccc(NC(=O)CCn2ccc([N+](=O)[O-])n2)nc1,-4,-9,1,9,3,x,x
CC1Cc2cc(/C(O)=C3/C(=O)C(=O)N(CCCn4ccnc4)C3c3ccco3)ccc2O1 (stereo unspecified),4,39,1,-1,42*,40*,39*
COc1ccc(N=CC2=C(O)c3ccccc3C2=O)cc1,92*,88*,0.1,7,29*,77*,80*
Cn1cccc1-c1cc(C(=O)N/N=C/c2ccc(Cl)cc2)[nH]n1,x,-8,x,x,19*,2,-5
CN1CCN(c2ccc(NC(=O)c3ccc4ccccc4c3)cc2)CC1,x,45,x,x,25*,31*,28*
COc1ccccc1NC(=O)O/N=C(\N)c1ccccc1,x,-18,x,9,17*,-1,-13
CCSc1ccccc1C(=O)Nc1cc(C)on1,-5,6,1.1,-12,-5,x,x
COc1cc(OC)c2c(=O)cc(-c3cccnc3)oc2c1,x,5,x,32,0,x,x
Cc1ccc(S(=O)(=O)/N=C2/C=C(Sc3ncn[nH]3)C(=O)c3ccccc32)cc1,10,40,0.9,43,89*,38*,45*
Cc1cccn2c(=O)nc(SCC(=O)Nc3ccc4c(c3)OCCO4)nc12,x,19,x,x,x,x,x
Cc1c(CC(=O)NCCCC(=O)O)c(=O)oc2cc3c(cc12)CCC(C)(C)O3,x,-19,x,x,24*,36*,-5
Nc1cc(Cl)ccc1N1CCCCCC1,1,5,1,27,-3,x,x
CCCCN=C1NN=C(c2ccc3c(c2)OCCO3)CS1,83*,63*,0.2,30,52*,42*,35*
Cn1c(=O)c2c(nc(Cc3ccc(N)cc3)n2C)n(C)c1=O,x,-6,x,5,-2,x,x
COc1ccc(-c2cc3nc(CCl)[nH]c(=O)c3s2)cc1,x,91*,x,x,50*,56*,59*
COc1ccc(C(=O)NC2CCN(C(=S)Nc3cccc(C)c3)CC2)cc1,2,-3,1,23,21*,5,-1
Cc1cc(C(=O)COC(=O)c2cc(O)c3ccccc3c2O)c(C)n1CC1CCCO1 (stereo unspecified),-3,0,1,9,1,x,x
O=C1c2ccccc2NC(c2ccc(O)c(O)c2)N1c1ccccc1Cl (stereo unspecified),x,21,x,x,-5,x,x

# Bioassay records as filed in PubChem BioAssay.
